This is an account of results in ChEMBL document CHEMBL1687689, “Concise syntheses of the abyssinones and discovery of new inhibitors of prostate cancer and MMP-2 expression” (2010).

Test [1] relates to PC-3M. The test can be described thus: (§1) Cytotoxicity in human PC3M cells assessed as inhibition of cell proliferation upto 50 uM after 3 days by MTT assay. The format is functional. In outline:
(§2)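 Metastatic variant PC3-M human prostate cancer cells in exponential growth exposed 3 days to 0−50 μM of each racemate or enantiomer; viability by MTT, absorbance at 540 nm. CC50 derived from the concentration-response. For the 50 μM readout, absorbance at 72 h compared with untreated cells at the start (t = 0 h).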
In general terms: Formazan colour is commonly taken as a measure of viable cells.

The nature of test [2]: Cytotoxicity in human PC3M cells assessed as inhibition of cell proliferation after 3 days by MTT assay. The format is functional. The settings on record: PC-3M, 72 h. The gist of the method:
as §2

Test [3] has as its system PC-3M. Kind of test: Inhibition of MMP-2 mRNA expression in human PC3M cells at 3 uM after 3 days by qRT-PCR analysis relative to untreated control. The format is functional. The settings on record: 72 h. (In general: In qPCR the cycle at which signal appears reflects the starting amount.)
Test [4] can be described thus: as §1. The class given is functional, PC-3M. In outline: as §2

Structures are written as SMILES. The source made the active and inactive calls. The rule behind the calls is not given here.

Broadly, the inhibition is the change of the read-out against control, counted positive when it falls. As usually defined, the CC50 is the concentration giving 50% cytotoxicity. Consider `COc1c(CC=C(C)C)cc([C@H]2CC(=O)c3ccc(O)cc3O2)cc1CC=C(C)C`, for which the inhibition result in the test with PC-3M [1] is “Active”. Also, the CC50 in test [2] came out at 46 µM.
As for `CC(C)=CCc1cc([C@H]2CC(=O)c3ccc(O)cc3O2)ccc1O`, in the test on PC-3M [1], the inhibition result was “Active”.
On to `CC(C)=CCc1cc([C@H]2CC(=O)c3ccc(O)cc3O2)cc2c1OC(C)(C)C=C2`, for which 3 µM produced 65% inhibition with PC-3M [3]. In addition, the inhibition entry in the test on PC-3M [1] is “Active”. For the same compound, the CC50 in test [2] turned out to be 42 µM.
For `CC1(C)C=Cc2cc([C@@H]3CC(=O)c4ccc(O)cc4O3)ccc2O1`, in the test on PC-3M [1], the inhibition entry is “Active”.
On the same count and under the same terms, with `CC(C)=CCc1cc([C@@H]2CC(=O)c3ccc(O)cc3O2)ccc1O` the entry was “Active”.
Still for that read-out and setting: with `CC(C)=CCc1cc(C2CC(=O)c3ccc(O)cc3O2)ccc1O` (racemic) the entry was “Active”.
Regarding `CC(C)=CCc1cc(C2CC(=O)c3ccc(O)cc3O2)cc2c1OC(C)(C)C=C2` (racemic), the inhibition result in the test with PC-3M [1] was “Active”. Moreover, in test [2], the 50% cytotoxic concentration (CC50) was determined as 57 µM.
Turning to `COc1c(CC=C(C)C)cc([C@@H]2CC(=O)c3ccc(O)cc3O2)cc1CC=C(C)C`, the “fold change (FC)” value in test [4] was 2. Also, the inhibition entry in the test with PC-3M [1] is “Active”. Besides, the CC50 in test [2] was determined as 12 µM.
In the case of `COc1c(CC=C(C)C)cc(C2CC(=O)c3ccc(O)cc3O2)cc1CC=C(C)C` (racemic), the inhibition entry in the test on PC-3M [1] was “Active”. For the same compound, the CC50 in test [2] worked out at 33 µM.
For `CC1(C)C=Cc2cc(C3CC(=O)c4ccc(O)cc4O3)ccc2O1` (racemic), the inhibition entry in the test with PC-3M [1] was “Active”.
Still for that read-out and setting: the same measure for `CC1(C)C=Cc2cc([C@H]3CC(=O)c4ccc(O)cc4O3)ccc2O1`: “Active”.
